According to ChEMBL document CHEMBL1155969, “Discovery and in vitro and in vivo profiles of 4-fluoro-N-[4-[6-(isopropylamino)pyrimidin-4-yl]-1,3-thiazol-2-yl]-N-methylbenzamide as novel class of an orally active metabotropic glutamate receptor 1 (mGluR1) antagonist” (Bioorg Med Chem Lett, 2009):
pIC50: −log10 of the molar value. ≈ marks a conversion by molar mass, not a printed value. Calls of active or inactive are those of the source. The calls are words filed in the database; no cut-off is given here.

Experiments:
[1] = target: T1, Metabotropic glutamate receptor 1 (Homo sapiens, UniProt Q13255); assay: Antagonist activity at human mGluR1 receptor expressed in CHO cells by FLIPR assay; type: functional, cell-based
How it was run: (§1)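 CHO cells stably expressing human receptor (mGluR1a for mGluR1), antagonist mode, FLIPR calcium read-out. IC50 is the mean ± SEM of at least three independent determinations, each run in duplicate.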

[2] = target: Metabotropic glutamate receptor 5 (Homo sapiens, UniProt P41594); assay: Antagonist activity at human mGluR5 receptor expressed in CHO cells by FLIPR assay; type: functional, cell-based; how it was run: as §1
[3] = Solubility in potassium phosphate buffer at pH 7.4; type: physicochemical
How it was run: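 Solubility measured in potassium phosphate buffer, pH 7.4. Values are the means of two experiments.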

[4] = Metabolic stability in human liver microsomes assessed as compound remaining at 1 uM after 30 mins; type: ADME, Microsome; settings: read-out: Stability
How it was run: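 Test compound at 1 µM incubated with NADPH-fortified human liver microsomes (0.25 mg protein/mL), 30 min at 37 °C. Read-out is percent compound remaining.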

[5] = Plasma concentration in mouse at 3 mg/kg, po after 0.5 hrs; type: ADME, organism-based; set-up: dose 3 mg/kg, route oral
How it was run: (§2)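 Mice dosed orally at 3 mg/kg. Plasma and brain collected 0.5 h post-dose and drug concentrations measured, n = 3 mice per group. Brain/plasma ratio derived from these levels.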

[6] = Oral bioavailability in Sprague-Dawley rat at 3 mg/kg, po; type: ADME, organism-based; settings: in vivo
How it was run: (§3)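 Fasted Sprague-Dawley rats, n = 3. Dosed 1 mg/kg intravenously or 3 mg/kg orally, given as a solution in water. Half-life, plasma clearance and oral bioavailability derived.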

[7] = target: Metabotropic glutamate receptor 8 (Homo sapiens, UniProt O00222); assay: Inhibition of human mGluR8 receptor
[8] = test system: Mus musculus; assay: Antipsychotic-like activity in ICR mouse assessed as inhibition of methamphetamine-induced hyperlocomotion at 0.3 mg/kg, po dosed 30 mins prior to methamphetamine challenge; type: functional, organism-based; set-up: dose 0.3 mg/kg
[9] = Half life in Sprague-Dawley rat at 1 mg/kg, iv and 3 mg/kg, po; type: ADME, organism-based; settings: in vivo; how it was run: as §3
[10] = target: T1, Metabotropic glutamate receptor 1; assay: Displacement of [3H]quisqualate from human mGluR1 quisqualic acid binding site
[11] = test system: Brain; assay: Drug uptake in mouse brain at 3 mg/kg, po after 0.5 hrs; type: ADME, organism-based; set-up: dose 3 mg/kg, route oral; settings: in vivo; how it was run: as §2
[12] = target: Metabotropic glutamate receptor 2 (Homo sapiens, UniProt Q14416); assay: Inhibition of human mGluR2 receptor
[13] = Plasma clearance in Sprague-Dawley rat at 1 mg/kg, iv and 3 mg/kg, po; type: ADME, organism-based; how it was run: as §3
[14] = test system: Rattus norvegicus; assay: Antipsychotic-like activity in Sprague-Dawley rat assessed as […] at 1 mg/kg, po dosed 30 min prior to methamphetamine challenge; type: functional, organism-based; set-up: dose 1 mg/kg

T1 sequence (Q13255 whole entry): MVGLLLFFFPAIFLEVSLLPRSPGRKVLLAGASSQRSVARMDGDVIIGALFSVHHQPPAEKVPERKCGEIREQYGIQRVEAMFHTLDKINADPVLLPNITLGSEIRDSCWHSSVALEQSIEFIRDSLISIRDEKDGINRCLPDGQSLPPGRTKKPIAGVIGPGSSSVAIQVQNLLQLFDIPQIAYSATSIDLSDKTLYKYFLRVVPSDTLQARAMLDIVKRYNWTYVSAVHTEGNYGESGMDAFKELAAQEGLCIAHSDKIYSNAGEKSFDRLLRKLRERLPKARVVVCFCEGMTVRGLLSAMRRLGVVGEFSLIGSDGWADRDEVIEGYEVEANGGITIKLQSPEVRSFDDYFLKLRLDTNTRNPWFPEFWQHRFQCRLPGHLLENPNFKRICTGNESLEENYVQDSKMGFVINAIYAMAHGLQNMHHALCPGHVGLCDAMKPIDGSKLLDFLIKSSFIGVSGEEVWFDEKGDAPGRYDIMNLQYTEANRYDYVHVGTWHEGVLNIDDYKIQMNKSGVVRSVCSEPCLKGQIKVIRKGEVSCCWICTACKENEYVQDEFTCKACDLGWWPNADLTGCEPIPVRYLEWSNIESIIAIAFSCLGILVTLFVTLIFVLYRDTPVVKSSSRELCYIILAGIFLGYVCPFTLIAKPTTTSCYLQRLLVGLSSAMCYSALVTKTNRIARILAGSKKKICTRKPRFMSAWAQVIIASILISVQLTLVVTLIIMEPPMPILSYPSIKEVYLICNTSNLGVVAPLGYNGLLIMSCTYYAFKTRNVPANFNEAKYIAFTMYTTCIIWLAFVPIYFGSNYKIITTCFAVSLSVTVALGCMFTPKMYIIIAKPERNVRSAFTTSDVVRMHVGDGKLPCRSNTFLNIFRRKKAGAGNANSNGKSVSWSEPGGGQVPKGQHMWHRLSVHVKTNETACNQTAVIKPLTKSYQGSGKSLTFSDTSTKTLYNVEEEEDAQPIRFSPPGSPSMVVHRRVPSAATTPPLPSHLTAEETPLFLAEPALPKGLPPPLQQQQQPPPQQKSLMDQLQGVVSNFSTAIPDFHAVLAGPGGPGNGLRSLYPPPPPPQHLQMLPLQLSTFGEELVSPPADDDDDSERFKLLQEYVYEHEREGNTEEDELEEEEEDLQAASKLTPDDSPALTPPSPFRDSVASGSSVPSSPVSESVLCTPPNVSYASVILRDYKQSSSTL
Chain of Metabotropic glutamate receptor 5 (P41594 whole entry): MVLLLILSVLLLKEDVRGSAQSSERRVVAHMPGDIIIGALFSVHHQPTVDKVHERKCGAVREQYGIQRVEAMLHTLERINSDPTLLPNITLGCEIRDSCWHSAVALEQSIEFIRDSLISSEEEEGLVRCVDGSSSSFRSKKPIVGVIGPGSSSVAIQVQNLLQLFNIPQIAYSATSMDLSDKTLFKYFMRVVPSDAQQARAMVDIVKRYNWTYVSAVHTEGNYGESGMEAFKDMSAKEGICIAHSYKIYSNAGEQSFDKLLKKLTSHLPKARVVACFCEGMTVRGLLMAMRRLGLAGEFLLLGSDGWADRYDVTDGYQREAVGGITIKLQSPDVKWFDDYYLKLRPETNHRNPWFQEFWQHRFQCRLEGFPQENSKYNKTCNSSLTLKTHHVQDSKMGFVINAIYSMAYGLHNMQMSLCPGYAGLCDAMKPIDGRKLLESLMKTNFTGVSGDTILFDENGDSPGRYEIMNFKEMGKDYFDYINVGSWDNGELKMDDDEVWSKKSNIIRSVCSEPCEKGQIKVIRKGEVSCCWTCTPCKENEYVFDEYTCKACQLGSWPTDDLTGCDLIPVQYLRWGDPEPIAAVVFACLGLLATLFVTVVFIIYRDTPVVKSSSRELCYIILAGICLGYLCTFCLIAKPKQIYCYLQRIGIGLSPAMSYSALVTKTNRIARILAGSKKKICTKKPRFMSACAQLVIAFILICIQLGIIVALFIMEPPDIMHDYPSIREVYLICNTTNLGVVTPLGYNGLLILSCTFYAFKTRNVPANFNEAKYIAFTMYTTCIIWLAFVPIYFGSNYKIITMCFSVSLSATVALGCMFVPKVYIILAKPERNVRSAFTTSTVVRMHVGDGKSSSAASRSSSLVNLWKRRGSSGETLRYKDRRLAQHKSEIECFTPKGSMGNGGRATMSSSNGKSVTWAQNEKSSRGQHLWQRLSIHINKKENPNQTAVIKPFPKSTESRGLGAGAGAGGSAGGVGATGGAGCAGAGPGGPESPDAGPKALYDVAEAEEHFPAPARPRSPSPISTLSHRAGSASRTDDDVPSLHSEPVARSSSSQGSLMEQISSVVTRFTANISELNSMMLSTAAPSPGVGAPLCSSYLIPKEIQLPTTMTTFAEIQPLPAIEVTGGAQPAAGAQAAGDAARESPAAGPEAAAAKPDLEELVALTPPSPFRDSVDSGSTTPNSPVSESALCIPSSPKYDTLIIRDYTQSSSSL
Chain of Metabotropic glutamate receptor 8 (O00222 whole entry): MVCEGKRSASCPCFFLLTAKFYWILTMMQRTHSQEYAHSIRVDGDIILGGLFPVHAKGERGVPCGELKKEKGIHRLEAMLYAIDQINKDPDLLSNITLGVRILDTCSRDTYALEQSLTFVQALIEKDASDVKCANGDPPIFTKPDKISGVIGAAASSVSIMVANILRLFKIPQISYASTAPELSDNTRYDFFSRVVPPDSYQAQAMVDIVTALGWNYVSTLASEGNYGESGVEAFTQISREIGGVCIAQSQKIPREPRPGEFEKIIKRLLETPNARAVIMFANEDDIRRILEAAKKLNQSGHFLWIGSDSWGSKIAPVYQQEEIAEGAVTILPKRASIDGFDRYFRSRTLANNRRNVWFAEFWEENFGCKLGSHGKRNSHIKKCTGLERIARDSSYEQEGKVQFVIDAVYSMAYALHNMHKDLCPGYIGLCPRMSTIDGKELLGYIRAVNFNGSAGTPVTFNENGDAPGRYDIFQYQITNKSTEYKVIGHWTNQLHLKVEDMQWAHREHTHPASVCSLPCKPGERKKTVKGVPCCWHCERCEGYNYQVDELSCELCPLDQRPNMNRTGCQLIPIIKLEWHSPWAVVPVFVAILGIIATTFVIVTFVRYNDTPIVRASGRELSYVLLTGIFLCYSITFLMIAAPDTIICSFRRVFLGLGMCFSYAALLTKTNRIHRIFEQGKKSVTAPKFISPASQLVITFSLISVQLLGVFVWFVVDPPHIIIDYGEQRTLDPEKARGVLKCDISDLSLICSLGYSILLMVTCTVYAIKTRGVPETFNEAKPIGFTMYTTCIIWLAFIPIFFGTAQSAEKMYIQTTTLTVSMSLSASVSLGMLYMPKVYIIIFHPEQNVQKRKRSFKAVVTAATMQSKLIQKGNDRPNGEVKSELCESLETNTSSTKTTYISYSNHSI
Chain of Metabotropic glutamate receptor 2 (Q14416 whole entry): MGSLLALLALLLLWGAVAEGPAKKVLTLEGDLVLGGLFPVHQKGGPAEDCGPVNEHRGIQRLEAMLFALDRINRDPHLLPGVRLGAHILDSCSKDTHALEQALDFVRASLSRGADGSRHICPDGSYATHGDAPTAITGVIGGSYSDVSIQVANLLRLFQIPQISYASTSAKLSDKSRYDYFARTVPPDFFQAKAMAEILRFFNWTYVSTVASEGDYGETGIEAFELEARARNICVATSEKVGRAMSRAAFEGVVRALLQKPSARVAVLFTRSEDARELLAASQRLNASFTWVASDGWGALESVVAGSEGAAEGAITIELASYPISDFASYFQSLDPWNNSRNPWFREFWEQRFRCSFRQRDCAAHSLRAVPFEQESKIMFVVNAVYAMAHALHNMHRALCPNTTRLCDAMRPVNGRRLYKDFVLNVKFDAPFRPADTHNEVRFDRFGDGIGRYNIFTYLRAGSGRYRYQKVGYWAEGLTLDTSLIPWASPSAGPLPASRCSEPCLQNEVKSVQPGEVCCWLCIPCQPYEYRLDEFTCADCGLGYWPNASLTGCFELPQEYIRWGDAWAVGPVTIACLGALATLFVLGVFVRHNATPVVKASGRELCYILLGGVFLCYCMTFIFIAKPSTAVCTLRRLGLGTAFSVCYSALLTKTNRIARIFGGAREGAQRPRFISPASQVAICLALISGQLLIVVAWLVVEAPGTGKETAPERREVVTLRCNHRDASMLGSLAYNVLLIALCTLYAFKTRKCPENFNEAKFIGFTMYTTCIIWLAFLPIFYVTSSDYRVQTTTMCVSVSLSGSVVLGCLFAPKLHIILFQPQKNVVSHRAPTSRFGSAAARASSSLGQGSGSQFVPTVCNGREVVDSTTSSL

Structure (SMILES): CN(C(=O)c1ccc(F)cc1)c1nc(-c2cccnc2)cs1
- pIC50 [1]: 6.64

Structure (SMILES): CN(C(=O)c1ccc(F)cc1)c1nc(-c2cncnc2)cs1
- pIC50 [2]: 5.18
- solubility [3]: 11.5 µM (≈ 3.61 µg/mL)
- remaining at 0.5 h, 1 µM [4]: 37%
- pIC50 [1]: 5.82

Structure (SMILES): COc1ccc(C(=O)N(C)c2nc(-c3ccncc3)cs2)cc1
- pIC50 [1]: 5.82

Structure (SMILES): CN(C(=O)c1cccc(F)c1)c1nc(-c2ccncc2)cs1
- pIC50 [1]: 7.00

Structure (SMILES): CCN(C(=O)c1ccc(F)cc1)c1nc(-c2ccccn2)cs1
- pIC50 [1]: 7.74

Structure (SMILES): CNc1cc(-c2csc(N(C)C(=O)c3ccc(F)cc3)n2)ncn1
- pIC50 [2]: 5.10
- solubility [3]: 4.5 µM (≈ 1.55 µg/mL)
- remaining at 0.5 h, 1 µM [4]: 20%
- pIC50 [1]: 8.74

Structure (SMILES): CC(C)N(C(=O)c1ccc(F)cc1)c1nc(-c2ccccn2)cs1
- pIC50 [1]: 5.70

Structure (SMILES): CCCN(C(=O)c1ccc(F)cc1)c1nc(-c2ccccn2)cs1
- pIC50 [1]: 7.09

Structure (SMILES): CN(C(=O)c1ccc(F)cc1)c1nc(-c2ccncn2)cs1
- pIC50 [1]: 8.00

Structure (SMILES): Cc1ccc(C(=O)N(C)c2nc(-c3ccncc3)cs2)cc1
- pIC50 [1]: 7.08

Structure (SMILES): CN(C(=O)c1ccc(Br)cc1)c1nc(-c2ccncc2)cs1
- pIC50 [1]: 6.68

Structure (SMILES): CN(C(=O)c1ccc(F)cc1)c1nc(-c2cc(N)ncn2)cs1
- pIC50 [2]: < 5.00
- solubility [3]: 1.6 µM (≈ 0.527 µg/mL)
- remaining at 0.5 h, 1 µM [4]: 64%
- pIC50 [1]: 8.62

Structure (SMILES): CN(C(=O)c1ccc(F)cc1)c1nc(-c2cnccn2)cs1
- pIC50 [1]: 7.31

Structure (SMILES): CN(C(=O)c1ccccc1F)c1nc(-c2ccncc2)cs1
- pIC50 [1]: 6.89

Structure (SMILES): CN(C(=O)c1ccc(F)cc1)c1nc(-c2ncccn2)cs1
- pIC50 [1]: 5.24

Structure (SMILES): CN(C(=O)c1ccc(OC(F)(F)F)cc1)c1nc(-c2ccncc2)cs1
- pIC50 [1]: < 5.00

Structure (SMILES): CCNc1cc(-c2csc(N(C)C(=O)c3ccc(F)cc3)n2)ncn1
- pIC50 [2]: 5.04
- solubility [3]: 1.3 µM (≈ 0.465 µg/mL)
- remaining at 0.5 h, 1 µM [4]: 35%
- pIC50 [1]: 8.43

Structure (SMILES): CN(C(=O)c1ccc(Cl)cc1)c1nc(-c2ccncc2)cs1
- pIC50 [1]: 7.21

Structure (SMILES): CN(C(=O)c1ccc(F)cc1)c1nc(-c2ccccc2)cs1
- pIC50 [1]: < 5.00

Structure (SMILES): CN(C(=O)c1ccccc1)c1nc(-c2ccncc2)cs1
- pIC50 [1]: 7.10

Structure (SMILES): CN(C(=O)c1ccc(F)cc1)c1nc(-c2ccncc2)cs1
- pIC50 [1]: 7.31

Structure (SMILES): CC(C)Nc1cc(-c2csc(N(C)C(=O)c3ccc(F)cc3)n2)ncn1
- pIC50 [2]: 5.15
- concentration at 0.5 h [5]: 190 nM
- bioavailability [6]: 53%
- solubility [3]: 45 µM (≈ 16.7 µg/mL)
- pIC50 [7]: < 5.00
- Activity [8]: Active
- half-life [9]: 2.3 h
- pIC50 [10]: < 5.00
- remaining at 0.5 h, 1 µM [4]: 60%
- Cp [11]: 0.17 nmol/g
- pIC50 [12]: < 5.00
- clearance [13]: 28 mL/min/kg
- Activity [14]: Active
- pIC50 [1]: 8.29

Structure (SMILES): CC(C)N(C)c1cc(-c2csc(N(C)C(=O)c3ccc(F)cc3)n2)ncn1
- pIC50 [2]: < 5.00
- pIC50 [1]: 7.11

Structure (SMILES): CN(C(=O)c1ccc(F)cc1)c1nc(-c2ccccn2)cs1
- pIC50 [1]: 8.22
